Screens (PubChem BioAssay)
UCH37 inh – human UCH37 deubiquitinating enzyme inhibition; 330,000 tested, 0.33% active; inhibition, % (no concentration beside the values); Q9Y5K5; purified proteasome/UCH37, Ub-AMC cleavage fluorescence; AID 588478;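 active means mean inhibition over replicate wells above about 20%, limit read from the data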
Target sequence (Q9Y5K5 whole entry, looked up): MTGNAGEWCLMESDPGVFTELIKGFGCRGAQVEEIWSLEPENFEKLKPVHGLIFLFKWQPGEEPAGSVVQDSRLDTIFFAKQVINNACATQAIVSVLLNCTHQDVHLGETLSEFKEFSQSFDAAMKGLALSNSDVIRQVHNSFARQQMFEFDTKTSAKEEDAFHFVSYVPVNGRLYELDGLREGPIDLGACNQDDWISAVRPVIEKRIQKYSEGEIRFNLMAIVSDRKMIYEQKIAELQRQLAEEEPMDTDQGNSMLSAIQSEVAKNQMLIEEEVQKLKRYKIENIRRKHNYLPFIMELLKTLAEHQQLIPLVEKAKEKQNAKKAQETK
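Assay system: Proteasome-bound UCH37. Buffer or medium: pH 7.4 Tris-HCl (50 mM) with ovalbumin, ATP-MgCl2, DTT. Incubation: 30 min preincubation with enzyme, 25 min cleavage at room temperature. Measured by: fluorescence, ex 355 nm, em 460 nm. Read-out basis: percent inhibition. Control set: wells without proteasome as full block, compound-free enzyme plus substrate as uninhibited.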
Calb FLC – affects C. albicans growth with fluconazole. growth inhibition, % (concentration not given with the values). 300,000 tested, 0.57% active. C. albicans CaCi-2 + fluconazole, Alamar Blue growth, 48 h. AID 1979;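 active means growth inhibition above about 58% in most replicates, limit read from the data, passing the limit was not always enough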;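 further: all wells also contain fluconazole at 8 µg/ml as a sub-toxic cotreatment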
NALP1 inh – inhibitors of NALP1 inflammasome in yeast; S. cerevisiae NALP1/ASC/caspase-1 growth, X-gal OD620, 72 h; 280,000 tested, 0.61% active; inhibition, % at 10 µM; in the data active means inhibition mostly above about 24%, no sharp cut-off; inactive means mostly below about 32%
ALR inh – inhibitors of human sulfhydryl oxidase ALR. P55789. purified ALR, DTT oxidation, H2O2 HRP-luminol luminescence. inhibition, % (no concentration beside the values). 290,000 tested, 3.8% active;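 active means mean replicate inhibition above about 79%, with every replicate also reaching it, limit read from the data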
NLRP3 yeast inh – blocks the NALP3 inflammasome reconstituted in yeast; Yeast reconstituted NLRP3/ASC/caspase-1, beta-gal luminescence, 24 h; inhibition, % at 10 µM; 330,000 tested, 0.39% active;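 active means inhibition of 50% or more; inactive means inhibition below 50%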
ATG4B inh – ATG4B (human) cysteine protease inhibition. Q9Y4P1. ATG4B cleavage of LC3-PLA2, NBD-HPC fluorescence, 1 h. inhibition, % at 8.33 µM. 340,000 tested, 0.51% active. AID 504462; in the data active means inhibition above about 40%
Numbers stand for hits; – = inactive; ? = inconclusive; · = not tested or not shown; ! = not confirmed by another sample. Shown are actives, neighbours in structure and some others; about 4.8% of the full set was active somewhere.

SMILES | UCH37 inh | Calb FLC | NALP1 inh | ALR inh | NLRP3 yeast inh | ATG4B inh
O=C1/C(=C\c2cccc([N+](=O)[O-])c2O)SC(=S)N1Cc1ccccc1 | – | – | – | – | · | 47
CC(=NNC(=O)c1nc(C)cc(C)n1)c1ccccc1 | – | · | · | · | · | ·
CCOc1cc(CNC2CCCC2)cc(Cl)c1OCc1ccc(F)cc1 | – | – | 97 | – | – | –
CCC(CC)C1C(C#N)=C(N)Oc2cc(C)oc(=O)c21 (centres undefined) | – | – | – | – | – | –
O=C(CCc1nc(-c2ccccc2)c(-c2ccccc2)o1)OCc1ccc(Cl)cc1 | – | – | 37 | – | – | –
CC1=NN(C(N)=S)C(=O)C1N=Nc1c(Br)cc(Br)cc1Br (centres undefined) | · | – | – | 97.6 | – | –
O=C(NC(=S)N1CCN(c2ccc(O)cc2)CC1)c1cccs1 | – | – | – | 99 | – | –
Cc1ccc(-c2nnc(SCC(=O)N3CCCC3)o2)cc1C | – | – | – | 99 | – | –
COc1ccc(C=NOCC(=O)N2CC3(C)CC2CC(C)(C)C3)cc1OC (centres undefined) | – | · | · | · | · | ·
CCOC(=O)CS(=O)(=O)c1nc(-c2ccc(F)cc2)cc(C(F)(F)F)n1 | – | – | – | – | – | –
O=C(CSc1cccc2cccnc12)NN=Cc1cccc(O)c1 | – | · | · | · | · | ·
O=C(NNC(=S)Nc1ccc(Cl)cc1)c1cccs1 | – | – | – | 97 | – | –
COc1cccc(C=NNc2ccc(C(=O)O)cc2)c1O | – | · | · | · | · | ·
CCc1ccc(-c2cn(C3CCCCC3)c(=S)[nH]2)cc1 | – | – | – | 97 | – | –
CCN1C(=O)/C(=C2\C=Cc3ccccc3N2CC)SC1=S | – | – | – | · | – | –
CC(=O)Nc1ccc(NC(=O)CSc2ccc(-c3ccco3)nn2)cc1 | – | – | – | 96.3 | – | –
COc1ccc(C=NN2CCN(c3ccccc3)CC2)cc1Br | – | · | · | · | · | ·
CN(C)CCOC(=O)C1(c2ccccc2)CCOCC1 | 20! | – | – | – | – | –
COc1cc(/C=N/N(C)c2ccccc2)cc(Cl)c1O | · | – | – | 98.9 | – | –
O=C(CN1C(=O)COc2ccccc21)NCCCN1CCN(c2ccccc2F)CC1 | – | – | – | – | – | –
NC(=O)C1CCN(C(=O)COc2ccc3ccccc3c2)CC1 | – | – | – | – | – | –
CCOC(=O)/C(=N\Nc1cccc(C(F)(F)F)c1)N(CCOC)CCOC | · | – | – | 97 | – | –
CCOC(=O)N1CCN(C(=O)c2ccc3c(=O)n(-c4ccccc4F)c(=S)[nH]c3c2)CC1 | – | – | – | · | – | –
C=CCn1c(N)c(C(=O)NCc2cccnc2)sc1=S | – | – | – | 98.5 | – | –
CC1CCCCN1CC(=O)Nc1ccc(Oc2ccccc2)cc1 (centres undefined) | – | – | – | – | – | –
SMILES | UCH37 inh | Calb FLC | NALP1 inh | ALR inh | NLRP3 yeast inh | ATG4B inh
Cc1ccc(NC2c3ncccc3C(=O)N2C2CCCCC2)cc1C (centres undefined) | – | – | · | 92.5 | – | –
CC1CC(N(C(=O)c2ccco2)c2ccccc2)c2ccccc2N1 (centres undefined) | – | – | – | 97 | – | –
O=C(NN=Cc1ccccc1)c1ccc(N2CCOCC2)c([N+](=O)[O-])c1 | – | · | · | · | · | ·
Cc1ccc2sc(NNC(=O)c3cc(=O)c4ccccc4o3)nc2c1C | · | – | – | 98.7 | – | –
CCCC1=NN2C(=N)/C(=C\c3ccc(SCc4ccco4)o3)C(=O)N=C2S1 | · | ? | – | 99.0 | – | –
CCCCN(c1ccccc1)c1ncnc2nc[nH]c12 | – | – | – | · | – | –
CN(C)c1ccc(NC(=O)Nc2ccc3snnc3c2)cc1 | – | – | – | 95 | – | –
O=C(NC1CC1)c1ccc(S(=O)(=O)NC2CCCCCC2)cc1 | – | – | – | – | – | –
O=C(CCCCCn1c(=O)[nH]c2ccsc2c1=O)NCc1cccs1 | – | – | – | – | – | –
CC1=C(C(=O)N2CCc3ccccc32)C2(CCC(C)CC2)OC1=O (centres undefined) | – | – | – | – | – | –
O=C(O)c1cccc2c1C(=NNc1ccc([N+](=O)[O-])cc1[N+](=O)[O-])c1ccccc1-2 | – | · | · | · | · | ·
NC(=O)C1CCN(C(=O)N2c3ccccc3Sc3ccccc32)CC1 | – | – | – | 80 | – | –
COc1cc(C=NNC(=O)c2cccc3ccccc23)ccc1OCC(N)=O | – | · | · | · | · | ·
COC(=O)/C(=N/Nc1cccc(C)c1)N1CCCc2ccccc21 | · | – | – | 99 | – | –
